Laboratory results as given in ChEMBL document CHEMBL1124456, “Synthesis and structure-activity relationship of substituted tetrahydro- and hexahydro-1,2-benzisothiazol-3-one 1,1-dioxides and thiadiazinones: potential anxiolytic agents” (J Med Chem, 1989).
Each block holds one compound with its values, some of them ahead of it. Activity calls are given as the source filed them. The rule behind the calls is not given here.

Legend:
[1] = molecular target: T1, 5-hydroxytryptamine receptor 1A (Rattus norvegicus, UniProt P19327); experiment: In vitro ability to inhibit [3H]8-OH-DPAT binding to 5-hydroxytryptamine 1A receptor of rat hippocampus ([…]) from 391-841; assay type: tissue-based
T1 sequence (P19327 whole entry): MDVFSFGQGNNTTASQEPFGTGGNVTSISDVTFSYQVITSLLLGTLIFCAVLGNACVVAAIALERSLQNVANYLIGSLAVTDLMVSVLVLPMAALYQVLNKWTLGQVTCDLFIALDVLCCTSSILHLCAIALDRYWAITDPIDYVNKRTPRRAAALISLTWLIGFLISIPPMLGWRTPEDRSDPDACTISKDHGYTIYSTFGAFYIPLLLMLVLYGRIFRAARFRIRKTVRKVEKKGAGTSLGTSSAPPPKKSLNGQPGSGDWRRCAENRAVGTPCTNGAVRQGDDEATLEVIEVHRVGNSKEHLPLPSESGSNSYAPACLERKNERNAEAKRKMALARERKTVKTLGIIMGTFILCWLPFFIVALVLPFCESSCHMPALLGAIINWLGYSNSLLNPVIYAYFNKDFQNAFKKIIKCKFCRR

[2] = Partition coefficient (logP); assay type: physicochemical; conditions: octanol/water
[3] = molecular target: Adrenergic receptor alpha-2 (Rattus norvegicus) (UniProt P22086+P19328+P22909); experiment: Percent inhibition of Alpha-2 adrenergic receptor at 1 uM; assay type: protein assay
[4] = molecular target: T2, Adrenergic receptor alpha-1 (Rattus norvegicus) (UniProt P15823+P23944+P43140); experiment: Percent inhibition of Alpha-1 adrenergic receptor at 1 uM; assay type: protein assay
[5] = molecular target: GABA-A receptor; anion channel (Rattus norvegicus) (UniProt O09028+P15431+P18506+P18508+P19969+P20236+P23574+P23576+P28471+P28473+P30191+P62813+P63079+P63138+Q91ZM7+Q9ES14); experiment: Percent inhibition of GABA-A benzodiazepine receptor at 1 uM; assay type: protein-complex assay
Method in brief: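 Male Sprague-Dawley rat brain (cerebellum and pons-medulla removed) was homogenized in 0.32 M sucrose to give a 30000g pellet, resuspended in Tris-HCl pH 7.5. Membranes were incubated with 1.5×10^-9 M [³H]diazepam (2.0 mL final) for 30 min at 4 °C, GF/C filtered, washed ice-cold and scintillation counted. Nonspecific binding was taken with 3×10^-6 M cold diazepam. Drug was tested at 1 μM.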

[6] = molecular target: Adrenergic receptor beta (Rattus norvegicus) (UniProt P18090+P10608+P26255); experiment: Percent inhibition of Beta adrenergic receptor at 1 uM; assay type: protein assay
Rattus norvegicus [7] = organism: Rattus norvegicus; experiment: Percent inhibition of QNB receptor at 1 uM
Rattus norvegicus [8] = organism: Rattus norvegicus; experiment: Anti-psychotic activity from the ability to block discrete trial conditioned avoidance response (CAR) of rats.; assay type: functional
Method in brief: (§1)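 Discrete-trial conditioned avoidance in male CD rats kept at about 400–450 g body weight. Dosing was ip or po, 30 min before testing, with at least five rats per dose (20 or 40 mg/kg, or a dose range). Computer recorded intertrial, avoidance and escape responses and no-response trials. Avoidance-block trials were taken as % of total trials, with control avoidance set at 100%. AB50 came from a least-squares dose-effect regression line.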

Rattus norvegicus [9] = experiment: Compound was tested for antagonism of apomorphine-induced climbing behavior, after intraperitoneal dosing; 7-101; assay type: functional; conditions: ip
Rattus norvegicus [10] = experiment: Compound was tested for antagonism of apomorphine-induced stereotyped behavior, after intraperitoneal dosing; NA= Inactive; assay type: functional, organism-based
Method in brief: (§2)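 High-dose apomorphine-induced stereotyped behavior procedure. Test agents were given ip at doses up to 60 mg/kg.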

Rattus norvegicus [11] = experiment: In vivo ability (10.0 mg/kg) was to antagonize serotonin syndrome; assay type: functional
Rattus norvegicus [12] = experiment: In vivo ability (40.0 mg/kg) was to elicit serotonin syndrome; assay type: functional
[13] = molecular target: D(2) dopamine receptor (Rattus norvegicus) (UniProt P61169); experiment: In vitro percent inhibition of [3H]spiperone binding to Dopamine receptor D2 of rat limbic structures at 1 uM; assay type: tissue-based; conditions: Limbic system
Sequence of D(2) dopamine receptor (Rattus norvegicus) (P61169 whole entry): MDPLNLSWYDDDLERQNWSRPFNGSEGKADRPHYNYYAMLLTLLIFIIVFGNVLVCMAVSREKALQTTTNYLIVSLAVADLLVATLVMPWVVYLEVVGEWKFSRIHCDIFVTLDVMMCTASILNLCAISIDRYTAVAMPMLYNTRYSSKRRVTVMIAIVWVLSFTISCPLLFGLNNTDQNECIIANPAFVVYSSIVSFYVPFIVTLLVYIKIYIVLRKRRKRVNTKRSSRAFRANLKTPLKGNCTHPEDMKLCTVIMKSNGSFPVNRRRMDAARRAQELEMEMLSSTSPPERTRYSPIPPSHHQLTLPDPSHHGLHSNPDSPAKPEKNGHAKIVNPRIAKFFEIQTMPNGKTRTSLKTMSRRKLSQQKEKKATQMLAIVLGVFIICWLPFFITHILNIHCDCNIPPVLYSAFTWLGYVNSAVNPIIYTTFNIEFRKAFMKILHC

[14] = molecular target: T3, 5-hydroxytryptamine receptor 1A (Rattus norvegicus) (UniProt P19327); experiment: In vitro ability to inhibit [3H]8-OH-DPAT binding to 5-hydroxytryptamine 1A receptor of rat hippocampus at 1 uM; assay type: tissue-based
T3 sequence (whole entry): T1 sequence (P19327 whole entry)

[15] = molecular target: D(2) dopamine receptor (Rattus norvegicus) (UniProt P61169); experiment: Inhibition of [3H]spiperone binding to Dopamine receptor D2 of rat limbic structures; assay type: tissue-based; parameters: concentration or dose not given beside the values; conditions: Limbic system, concentration not given here
Rattus norvegicus [16] = organism: Rattus norvegicus; experiment: Anti psychotic activity was evaluated from the ability to block discrete trial conditioned avoidance response (CAR) of rats and value ranges from 37 - 73; assay type: functional; method in brief: as §1
D(2) dopamine receptor [17] = molecular target: T4, D(2) dopamine receptor (Rattus norvegicus, UniProt P61169); experiment: In vitro ability to inhibit [3H]spiperone binding to Dopamine receptor D2 of rat limbic structures.; assay type: tissue-based, Limbic system
T4 sequence (P61169 whole entry): as above

Rattus norvegicus [18] = organism: Rattus norvegicus; experiment: Anti psychotic activity was evaluated from the ability to block discrete trial conditioned avoidance response (CAR) of rats (95%CI) from 37-73; assay type: functional; method in brief: as §1
[19] = molecular target: T1, 5-hydroxytryptamine receptor 1A; experiment: In vitro ability to inhibit [3H]8-OH-DPAT binding to 5-hydroxytryptamine 1A receptor of rat hippocampus and value ranges from 27 - 42; assay type: tissue-based
[20] = molecular target: D(2) dopamine receptor (Rattus norvegicus) (UniProt P61169); experiment: Inhibition of [3H]-spiperone binding to dopamine receptor D2 of rat limbic structures at 1 uM.; conditions: Limbic system
Rattus norvegicus [21] = experiment: Compound was tested for antagonism of apomorphine-induced climbing behavior, after intraperitoneal dosing; 1-23; assay type: functional; conditions: ip
[22] = molecular target: T3, 5-hydroxytryptamine receptor 1A (Rattus norvegicus); experiment: In vitro ability to inhibit [3H]-8-OH-DPAT binding to 5-hydroxytryptamine 1A receptor of rat hippocampus.; assay type: tissue-based; conditions: concentration not given here
[23] = molecular target: T1, 5-hydroxytryptamine receptor 1A; experiment: In vitro ability to inhibit [3H]8-OH-DPAT binding to 5-hydroxytryptamine 1A receptor of rat hippocampus ([…]) from 12 to 17; assay type: tissue-based
[24] = molecular target: T1, 5-hydroxytryptamine receptor 1A; experiment: In vitro ability to inhibit [3H]-8-OH-DPAT binding to 5-hydroxytryptamine 1A receptor of rat hippocampus and value ranges from 15 - 31; assay type: tissue-based
Rattus norvegicus [25] = experiment: Compound was tested for antagonism of apomorphine-induced climbing behavior, after intraperitoneal dosing.; assay type: functional; conditions: ip
Rattus norvegicus [26] = experiment: Compound was tested for antagonism of apomorphine-induced stereotyped behavior, after intraperitoneal dosing and value ranges from 37.28 - 52.78; assay type: functional; conditions: ip; method in brief: as §2
[27] = molecular target: T1, 5-hydroxytryptamine receptor 1A; experiment: In vitro ability to inhibit [3H]8-OH-DPAT binding to 5-hydroxytryptamine 1A receptor of rat hippocampus and the value ranges from 48 to 59; assay type: tissue-based
[28] = molecular target: T1, 5-hydroxytryptamine receptor 1A; experiment: In vitro ability to inhibit [3H]8-OH-DPAT binding to 5-HT1A receptor of rat hippocampus and the value ranges from 9 - 12; assay type: tissue-based
[29] = molecular target: T1, 5-hydroxytryptamine receptor 1A; experiment: The inhibition activity of 5-HT1A at 1 uM
[30] = molecular target: T2, Adrenergic receptor alpha-1 (Rattus norvegicus); experiment: The percent inhibition of Alpha-1 adrenergic receptor at 1 uM; assay type: protein assay
D(2) dopamine receptor [31] = molecular target: T4, D(2) dopamine receptor; experiment: In vitro ability to inhibit [3H]spiperone binding to Dopamine receptor D2 of rat limbic structures and the value ranges from 116 - 159.; assay type: tissue-based, Limbic system
Rattus norvegicus [32] = organism: Rattus norvegicus; experiment: Anti psychotic activity was evaluated from the ability to block discrete trial conditioned avoidance response (CAR) of rats and the value ranges from 26 - 143; assay type: functional; method in brief: as §1
Rattus norvegicus [33] = experiment: Compound was tested for antagonism of apomorphine-induced climbing behavior, after intraperitoneal dosing and the value ranges from 0.97 - 11.7; assay type: functional; conditions: ip
Rattus norvegicus [34] = experiment: Compound was tested for antagonism of apomorphine-induced stereotyped behavior, after intraperitoneal dosing.; assay type: functional; conditions: ip; method in brief: as §2
Rattus norvegicus [35] = experiment: Mean total score of In vivo ability (10.0 mg/kg) was to antagonize serotonin syndrome; assay type: functional
Rattus norvegicus [36] = experiment: Mean total score of in vivo ability (8.0 mg/kg) was to elicit serotonin syndrome; assay type: functional
[37] = molecular target: D(2) dopamine receptor (Rattus norvegicus) (UniProt P61169); experiment: Compound was tested in vitro at for the ability to inhibit [3H]spiperone binding to Dopamine receptor D2 of rat limbic structures at 3 uM; assay type: tissue-based; conditions: Limbic system

- Ki [1]: 0.55 µM
- logP [2]: 1.64
- inhibition [3]: 21%
- inhibition [4]: 6%
- inhibition [5]: 0%
- inhibition [6]: 8%
- inhibition (Rattus norvegicus [7]): 0%
- inhibition [13]: 36%
SMILES: Cl.O=C1C2C3CCC(O3)C2S(=O)(=O)N1CCCCN1CCN(c2cncc(Cl)n2)CC1 (stereo not given)
- AB50 (Rattus norvegicus [8]): 34 mg/kg
- ED50 (Rattus norvegicus [9]): 27 mg/kg
- ED50 (Rattus norvegicus [10]): inactive
- Mean (Rattus norvegicus [11]): 12.3
- Mean (Rattus norvegicus [12]): 2.1

- inhibition [14]: 25%
- logP [2]: 1.14
- inhibition [15]: 0%
SMILES: Cl.Cl.O=C1C2C3CCC(O3)C2S(=O)(=O)N1CCCCN1CCN(c2cnccn2)CC1 (stereo not given)
- AB50 (Rattus norvegicus [16]): 48 mg/kg

- Ki (D(2) dopamine receptor [17]): 3.3 µM
SMILES: Cl.O=C1C2C3CCC(O3)C2S(=O)(=O)N1CCCCN1CCN(c2nccnc2Cl)CC1 (stereo not given)
- AB50 (Rattus norvegicus [18]): 48 mg/kg

- Ki [19]: 0.034 µM
- inhibition [20]: 55%
SMILES: Cl.Cl.Cl.O=C1C2C3CCC(O3)C2S(=O)(=O)N1CCCCN1CCN(c2cccc(Cl)c2)CC1 (stereo not given)
- AB50 (Rattus norvegicus [8]): 40 mg/kg

SMILES: CN1CCN(C2=Nc3cc(Cl)ccc3Nc3ccccc32)CC1 [CLOZAPINE]
- ED50 (Rattus norvegicus [21]): 4.55 mg/kg

- inhibition [22]: 52%
- inhibition [20]: 14%
SMILES: Cl.Cn1nnnc1N1CCN(CCCCN2C(=O)c3ccccc3S2(=O)=O)CC1
- AB50 (Rattus norvegicus [8]): 40 mg/kg

- Ki [23]: 0.014 µM
SMILES: Cl.O=C1C2C3C=CC(C4CC34)C2S(=O)(=O)N1CCCCN1CCN(c2cncc(Cl)n2)CC1 (stereo not given)
- AB50 (Rattus norvegicus [8]): 40 mg/kg

- Ki [24]: 0.022 µM
- inhibition [20]: 0%
SMILES: Cl.Cl.O=C1C2C3CCC(O3)C2S(=O)(=O)N1CCCCN1CCN(c2cccc(C(F)(F)F)c2)CC1 (stereo not given)
- AB50 (Rattus norvegicus [8]): 40 mg/kg
- ED50 (Rattus norvegicus [25]): 11.5 mg/kg
- ED50 (Rattus norvegicus [26]): 44.4 mg/kg

- Ki [27]: 0.053 µM
- logP [2]: 1.72
- inhibition [15]: 36%
SMILES: Cl.Cl.O=C1C2C3CCC(C3)C2S(=O)(=O)N1CCCCN1CCN(c2ncccn2)CC1 (stereo not given)
- AB50 (Rattus norvegicus [8]): 40 mg/kg

- Ki [28]: 0.01 µM
- Ki [29]: 0.01 µM
- logP [2]: 1.92
- inhibition [30]: 54%
- inhibition [5]: 0%
- Ki (D(2) dopamine receptor [31]): 0.136 µM
SMILES: Cl.Cl.O=C1C2C3C=CC(C4C=CC43)C2S(=O)(=O)N1CCCCN1CCN(c2ncccn2)CC1 (stereo not given)
- AB50 (Rattus norvegicus [32]): 39 mg/kg
- ED50 (Rattus norvegicus [33]): 3.38 mg/kg
- ED50 (Rattus norvegicus [34]): 32.2 mg/kg
- Mean (Rattus norvegicus [35]): 5.1
- Mean (Rattus norvegicus [36]): 3.9

- inhibition [37]: 57%
SMILES: Cl.O=C1C2C3C=CC(CC3)C2S(=O)(=O)N1CCCCN1CCN(c2cncc(Cl)n2)CC1 (stereo not given)
- AB50 (Rattus norvegicus [8]): 40 mg/kg
